Hits are enriched below; roughly 2.3% of the tested compounds scored in any of these assays.
MC4R ag barr = activates human MC4R beta-arrestin recruitment. U2OS MC4R beta-arrestin complementation, luminescence; percent of melanotan II response, DMSO zero. activation, % at 8.9 µM. hit rate 0.98% among 360,000. AID 540308;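 active means activation above a per-plate cutoff, the mean activation of sample wells on that plate plus 3 SD, cut at about 8% in these data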
Target sequence (P32245 whole entry, looked up): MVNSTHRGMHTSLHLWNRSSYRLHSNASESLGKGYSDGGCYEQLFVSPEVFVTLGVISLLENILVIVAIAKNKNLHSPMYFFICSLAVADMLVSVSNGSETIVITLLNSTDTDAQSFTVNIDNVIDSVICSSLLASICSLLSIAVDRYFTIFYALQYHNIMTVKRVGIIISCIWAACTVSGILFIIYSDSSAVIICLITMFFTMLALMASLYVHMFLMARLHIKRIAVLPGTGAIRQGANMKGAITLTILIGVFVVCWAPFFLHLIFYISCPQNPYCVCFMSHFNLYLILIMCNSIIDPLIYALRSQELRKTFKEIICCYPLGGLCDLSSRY
MsrA inhibitor = bovine MsrA inhibition. AID 651718. inhibition, % at 15.5 µM. hit rate 0.75% among 360,000. purified bovine MsrA, absorbance read-out
bovine MsrA act = activators of bovine methionine sulfoxide reductase A; activation, % at 10.6 µM; AID 602163; purified bovine MsrA, absorbance read-out; hit rate 0.3% among 360,000; in the data active means activation above about 7.5%
MC4R antag cAMP = antagonists of human melanocortin 4 receptor (MC4R) | MC4R-expressing cells, MTII-stimulated cAMP, LANCE TR-FRET | P32245 | hit rate 0.48% among 360,000 | inhibition, % at 6.5 µM | AID 540295;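 active means inhibition above its plate's cutoff, the mean of tested wells on that plate plus 3 SD, cut at about 29% in these data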
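System: U2OS cells stably expressing human melanocortin 4 receptor (MC4R). Reagent: Melanotan II challenge after compound preincubation. Doses: 6.5 µM. Times: 30-min compound, 1-h challenge, 1-h detection, room temperature. Measured by: TR-FRET with Eu-cAMP and labeled anti-cAMP, 671 nm. Replicates: singlicate.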
MsrA inh confirm = bovine MsrA inhibition, confirmed | purified bovine MsrA, absorbance read-out | hit rate 41% among 2,300 | inhibition, % at 15.5 µM | shares compounds with MsrA inhibitor;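 further: coupled to thioredoxin reductase with NADPH and selenocystamine and DMSO as substrate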
A number is an active result; - = inactive; . = no result shown. Unless noted, no stated cut-off is given here; in the data, active means inhibition above about 4.5%; inactive means the rest.

SMILES | MC4R ag barr | MsrA inhibitor | bovine MsrA act | MC4R antag cAMP | MsrA inh confirm
O=C(CSc1n[nH]c(=O)n1Cc1ccco1)N1CCOCC1 | - | - | - | - | .
CC(Nc1cc(N2CCN(S(C)(=O)=O)CC2)ccc1[N+](=O)[O-])c1ccccc1 (stereo unspecified) | - | 24 | - | - | 20
CC(=O)Nc1cc(-c2ccc(C(=O)N3CCOCC3)cc2)cn2c(-c3ccc(C(C)=O)cc3)cnc12 | - | - | - | - | .
CC(C)c1nc(NCCO)c(C#N)c2c1CCCC2 | - | 8.8 | - | - | 7.0
CCOc1ccc(C2=Nn3c(nnc3-c3ccccc3OC)SC2)cc1 | - | - | - | - | .
CCOC(=O)CCC(NC(=O)c1ccc(NCN2C(=O)c3ccccc3C2=O)cc1)C(=O)OCC (stereo unspecified) | - | - | - | - | .
CN(C)c1ccc(C=Nc2ccc(N(C)C)cc2)cc1 | - | 7.2 | - | - | 4.8
CC(Nc1cc(N2CCOCC2)ccc1[N+](=O)[O-])c1ccccc1 (stereo unspecified) | - | 30 | - | - | 21
O=C(CN1C(=O)S/C(=C\c2ccccc2)C1=O)Nc1cc([N+](=O)[O-])ccc1O | - | 4.8 | - | - | 4.6
CC(C)(C)c1ccccc1NC(=O)Nc1nc(C(N)c2ccccc2)cs1 (stereo unspecified) | - | - | - | - | .
Cc1cc(C)c2c(NC(=S)Nc3ccccc3)n[nH]c2n1 | - | - | - | - | .
N#Cc1c(NCCCO)nc(-c2ccco2)c2c1CCCC2 | - | 9.5 | - | - | 7.6
O=C(O)CC1S/C(=N/N=C/c2ccc(-c3ccccc3[N+](=O)[O-])o2)NC1=O (stereo unspecified) | - | 4.9 | - | - | -
O=C(CN1C(=O)S/C(=C/c2ccccn2)C1=O)N1CCOCC1 | - | 5.3 | - | - | 4.8
CC(Nc1cc(N2CCN(S(=O)(=O)N(C)C)CC2)ccc1[N+](=O)[O-])c1ccccc1 (stereo unspecified) | - | 8.5 | - | - | 8.0
Cc1cccc(NC(=S)NCc2ccccc2)c1C | - | - | - | - | .
COc1cc(/C=N/NC(=O)c2cc(-c3ccc4c(c3)OCO4)n[nH]2)ccc1O | - | 5.5 | - | - | -
CCOCCn1c(=NC(=O)CSCC(=O)Nc2cc(C)on2)sc2cc(OC)ccc21 | - | 6.3 | - | - | -
COc1ccc(NC(=O)c2cccc3ccccc23)cc1 | - | - | - | - | .
Cc1ccc(-n2c(SCC(=O)N/N=C/c3ccc(C)s3)nnc2-c2ccccc2)cc1 | - | - | - | - | .
CN(C)C(CNC(=O)C1CCN(S(=O)(=O)c2ccccc2)CC1)c1ccccc1 (stereo unspecified) | - | - | - | - | .
O=C(CCN1C(=O)S/C(=C\c2ccccc2)C1=O)N1CCOCC1 | - | 5.7 | - | - | -
N#C/C(=C/Nc1ccccc1C(=O)O)C(N)=O | - | 5.8 | - | - | 6.8
CC(=O)Nc1ccc(S(=O)(=O)C(C#N)c2nc3ccccc3nc2NCCO)cc1 (stereo unspecified) | - | - | - | - | .
Cc1csc2ncc(C(=O)N3CCCc4ccccc43)c(=O)n12 | - | 4.7 | - | - | -
SMILES | MC4R ag barr | MsrA inhibitor | bovine MsrA act | MC4R antag cAMP | MsrA inh confirm
CCCCC(=O)N(C)c1c(C)nc2ccc(C(=O)N3CCCCC3)cn12 | - | - | - | - | .
COc1cc(/C=C(\C#N)c2nc3ccccc3[nH]2)cc(OC)c1O | - | - | - | - | .
Cc1ccc(S(=O)(=O)N(C)/N=C/c2ccc(N(C)C)cc2)cc1 | - | 6.1 | - | - | -
CC(C)(C)OC(=O)NCCCC[C@H](NC(=O)c1nc[nH]c1C(=O)NCC(=O)OCc1ccccc1)C(=O)OC(C)(C)C | - | - | - | - | .
O=c1[nH]c(/C=C/c2ccc([N+](=O)[O-])cc2)c([N+](=O)[O-])c(=O)[nH]1 | - | 5.4 | - | - | 5.6
CCOC(=O)NC(=O)COC(=O)CNC(=O)c1cccc(OC)c1 | - | - | - | - | .
O=C1CCC(C(=O)N(c2ccccc2)C2(C(=O)NC3CCCCC3)CCCCC2)N1 (stereo unspecified) | - | - | - | - | .
Cc1ccc(N=Cc2ccc(N(C)C)cc2)cc1 | - | 6.5 | - | - | -
CCc1nc2ccc(C(=O)NCCc3ccc(OC)c(OC)c3)cc2nc1CC | - | - | - | - | .
COc1ccc(-c2nc(C)c(C(C)=O)n2O)cc1[N+](=O)[O-] | - | 4.8 | - | - | -
Cc1nc(/N=C\c2ccc(N(C)C)cc2)sc1C | - | 5.8 | - | - | -

Screening results from PubChem.
